Test [1] is filed under the species Rattus norvegicus. Description: Liver cholesterol level in male Sprague-Dawley rats (fed with high cholesterol semisynthetic diet) after 1 week of treatment. In kind it is functional. Summed up: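 Rats prefed high-cholesterol semisynthetic diet 1 week, then stratified by serum cholesterol into groups of six. Dosed 0.3 mmol/kg intragastrically twice daily in 0.25% methylcellulose for 1 week; controls got vehicle. Livers removed after exsanguination; cholesterol measured in lipid extracts. Mean ± SD, six rats.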

The species named for test [2] is Rattus norvegicus. The test is described as follows: Serum cholesterol level in male Sprague-Dawley rats (fed with high cholesterol semisynthetic diet) after 4 days of treatment. In kind it is functional, organism-based. The gist of the method:
(§1)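 Male Sprague-Dawley rats on a high-cholesterol semisynthetic diet for 1 week, then stratified-randomized into groups of six. Dosing was 0.3 mmol/kg twice daily by intragastric route in 0.25% methylcellulose for 1 week; controls received vehicle. Serum cholesterol was measured after 4 and 7 days of dosing. Values are mean ± SD of six rats.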

Test [3] is filed under the species Rattus norvegicus. The test is described as follows: Serum cholesterol level in male Sprague-Dawley rats (fed with high cholesterol semisynthetic diet) after 7 days of treatment. In kind it is functional, organism-based. Summed up: as §1
The species named for test [4] is Rattus norvegicus. Description: Serum cholesterol level in male Sprague-Dawley rats (fed with high cholesterol semisynthetic diet)before the treatment. Type of test: functional, organism-based. Summed up:
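Male Sprague-Dawley rats fed a high-cholesterol semisynthetic diet for 1 week. Blood was drawn from the orbital plexus under ether anaesthesia before dosing (day -1) for serum cholesterol, which was used to stratify-randomize groups of six. Values are mean ± SD of six rats.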

Test [5] is filed under the species Homo sapiens. The test is described as follows: Inhibition against platelet aggregation induced by adenosine diphosphate (ADP) in vitro. Type of test: functional. Summed up:
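Human platelet-rich plasma from drug-free volunteers; compound preincubated 1 min before ADP (1–3 μM, lowest level giving maximal transmittance change). Aggregation followed by aggregometer for 6 min; IC50 for inhibition of the second phase of maximal aggregation, mean ± SEM, n = 4–10 donors.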

Test [6] is filed under the species Homo sapiens. The test is described as follows: Inhibition against platelet aggregation induced by arachidonic acid(AA) in vitro. In kind it is functional. The gist of the method: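 Human platelet-rich plasma from drug-free volunteers; compound preincubated 1 min before arachidonic acid (300–500 μM, lowest level giving maximal transmittance change). Aggregation read by aggregometer over 4 min; IC50 for inhibition of maximal aggregation, mean ± SEM, n = 4–10 donors.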

For test [7], the species on record is Rattus norvegicus. Description: Inhibition against chloride conductance in rat extensor digitorum longus(EDL) muscle fibers in vitro. In kind it is functional. The gist of the method:
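Rat EDL fibres (Charles River Sprague-Dawley, normal diet) studied in vitro by square-pulse microelectrode method in normal and chloride-free medium at several drug concentrations. Chloride conductance = membrane conductance in normal minus chloride-free solution. Conductance–concentration curves fit to single-site binding equation by nonlinear least squares to give IC50 ± SD; 7–79 fibres from 2–16 muscles per concentration.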

Where only a bound is given, the exact number is not on record here.

A word on the IC50: it is the concentration at which inhibition is half-maximal. Take `CC(C)(Oc1ccc(Cl)cc1)C(=O)O` [CLOFIBRIC ACID]: the Liver cholesterol in the test filed under Rattus norvegicus [1] is recorded as 41.9 mg (g of tissue)-1. The Serum cholesterol amounted to 113 mg/dL in the test filed under Rattus norvegicus [2], 149 mg/dL in the test filed under Rattus norvegicus [3] and 271 mg/dL in the test filed under Rattus norvegicus [4]. Besides, the IC50 in the test filed under Homo sapiens [5] is 1240 µM; in the test filed under Homo sapiens [6], above 4000 µM.

On to `C[C@H](Oc1ccc(Cl)cc1)C(=O)O`, for which the Liver cholesterol in the test listed under Rattus norvegicus [1] is given as 45.4 mg (g of tissue)-1. In addition, the Serum cholesterol in the test filed under Rattus norvegicus [2] stood at 107 mg/dL; in the test listed under Rattus norvegicus [3], 184 mg/dL; in the test listed under Rattus norvegicus [4], 279 mg/dL. The IC50 in the test listed under Homo sapiens [5] came out at 998 µM; in the test filed under Homo sapiens [6] it was 1120 µM.

For the compound `CC[C@H](Oc1ccc(Cl)cc1)C(=O)O`, in the test filed under Rattus norvegicus [1], the Liver cholesterol is 37.2 mg (g of tissue)-1. The Serum cholesterol came to 174 mg/dL in the test listed under Rattus norvegicus [2], 193 mg/dL in the test filed under Rattus norvegicus [3] and 278 mg/dL in the test listed under Rattus norvegicus [4]. Moreover, the results for the IC50 in the test listed under Homo sapiens [5] and in the test filed under Homo sapiens [6] were 1180 µM and 1600 µM, respectively.

In the case of `CC[C@@H](Oc1ccc(Cl)cc1)C(=O)O`, the IC50 in the test listed under Rattus norvegicus [7] was above 230 µM; in the test listed under Homo sapiens [5] it was 686 µM; in the test filed under Homo sapiens [6] it was 721 µM. For the same compound, the Liver cholesterol in the test listed under Rattus norvegicus [1] is recorded as 34.8 mg (g of tissue)-1. In addition, the Serum cholesterol in the test listed under Rattus norvegicus [2] came out at 158 mg/dL; in the test listed under Rattus norvegicus [3], 184 mg/dL; in the test filed under Rattus norvegicus [4], 275 mg/dL.

With `C[C@@H](Oc1ccc(Cl)cc1)C(=O)O`, the concentration for half-maximal inhibition (IC50) in the test listed under Rattus norvegicus [7] is above 230 µM; in the test listed under Homo sapiens [5], 201 µM; in the test filed under Homo sapiens [6], 253 µM. Besides, the Liver cholesterol in the test listed under Rattus norvegicus [1] is 40.8 mg (g of tissue)-1. Further, the Serum cholesterol in the test filed under Rattus norvegicus [2] came to 116 mg/dL; in the test filed under Rattus norvegicus [3], 119 mg/dL; in the test listed under Rattus norvegicus [4] it was 276 mg/dL.

The values are drawn from ChEMBL document CHEMBL1123854, “Dissociation of hypolipidemic and antiplatelet actions from adverse myotonic effects of clofibric acid related enantiomers” (J Med Chem, 1987).
